The source of these data is ChEMBL document CHEMBL1687858, “Natural and semisynthetic mammea-type isoprenylated dihydroxycoumarins uncouple cellular respiration” (J Nat Prod, 2011).

The structures appear in SMILES notation. pIC50: −log10 of the molar value. The source made the active and inactive calls. The rule behind the calls is not given here.

Assay [1] concerns the target T1, Hypoxia inducible factors; HIF-1-alpha, HIF-2-alpha (Homo sapiens, UniProt Q16665+Q99814). The assay is described as follows: Inhibition of 1,10-phenanthrolin-induced HIF1 activation in human T47D cells expressing pGL3 construct after 16 hrs by cell-based luciferase reporter assay. The method in brief: (§1)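 T47D cells carrying an HIF-1 luciferase reporter, induced for 16 h either by hypoxia (1% O2) or by 10 μM 1,10-phenanthroline, with compounds over 0.31 to 20 μM. IC50 and 95% CI taken from one representative of two independent experiments, each run in triplicate.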

The subject of assay [2] is PC-3. The assay is described as follows: Antiproliferative activity against human PC3 cells after 48 hrs. Type of assay: functional, cell-based. As to conditions: PC-3, 48 h. The method in brief:
(§2)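 Tumor cells (T47D or PC-3, from ATCC) exposed 48 h to compounds at 0.31 to 20 μM, from DMSO stocks with final DMSO under 0.5%. EC50 and 95% CI derived from one experiment run in triplicate. Maximum inhibition set at 50% for T47D and 40% for PC-3.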

Assay [3] relates to T47D. Briefly: Antiproliferative activity against human T47D cells after 48 hrs. The format is functional, cell-based. An outline of the steps: as §2
Assay [4] addresses T1, Hypoxia inducible factors; HIF-1-alpha, HIF-2-alpha. Briefly: Inhibition of hypoxia-induced HIF1 activation in human T47D cells expressing pGL3 construct after 16 hrs by cell-based luciferase reporter assay. An outline of the steps: as §1
Assay [5] concerns T47D. The assay is described as follows: Effect on cellular respiration in human T47D cells assessed as decrease in oxygen consumption at 0.3 to 10 uM by cell-based reporter assay in presence of F0F1ATPase 1 uM inhibitor oligomycin. The format is functional.
Assay [6] relates to T47D. Briefly: Effect on cellular respiration in human T47D cells assessed as oxygen consumption at 0.3 uM by cell-based reporter assay. The format is functional. An outline of the steps:
(§3)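 Oxygen consumption of T47D cells measured with compound at 0.3, 1, 3 and 10 μM. Reported as Relative Respiration Rate = 100 × (OCR compound / OCR untreated control) − 100. FCCP included as reference uncoupler. Mean + SD from three independent experiments.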

The test system of assay [7] is T47D. Briefly: Cytostatic effect against human T47D cells assessed as cell growth inhibition at 20 uM after 48 hrs. Type of assay: functional. Set-up: scale not given: the % may be the effect or the level left.
Assay [8] has as its system T47D. The assay is described as follows: Effect on cellular respiration in human T47D cells assessed as decrease in oxygen consumption at 10 uM by cell-based reporter assay. Type of assay: functional. An outline of the steps: as §3
The test system of assay [9] is PC-3. The assay is described as follows: Antiproliferative activity against human PC3 cells assessed as cell viability at 20 uM. Type of assay: functional. Particulars: read-out: Activity.
The test system of assay [10] is T47D. The assay is described as follows: Effect on cellular respiration in human T47D cells assessed as increase in state 4 respiration at 0.3 to 3 uM by cell-based reporter assay. The format is functional. An outline of the steps:
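Respiring T47D cells given oligomycin (1 μM) to set state 4 respiration, then compound or FCCP added at 0.3, 1 and 3 μM. Reported as Respiration Index = OCR (oligomycin + compound) / OCR (oligomycin).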

The subject of assay [11] is T47D. Briefly: Inhibition of hypoxia-induced VEGF protein secretion in human T47D cells after 16 hrs by ELISA. Type of assay: functional, cell-based. The method in brief:
(§4)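 T47D cells held under hypoxia (1% O2, 16 h) with compound at 3 or 10 μM. VEGF in conditioned medium measured by ELISA and normalized to cellular protein. Normoxic and hypoxic medium controls included. Mean + SD from one experiment run in triplicate.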

Assay [12] concerns T47D. The assay is described as follows: Inhibition of hypoxia-induced VEGF protein secretion in human T47D cells at 3 uM after 16 hrs by ELISA. Type of assay: functional. The method in brief: as §4
For assay [13], the system named is T47D. Briefly: Inhibition of hypoxia-induced VEGF protein secretion in human T47D cells upto 10 uM after 16 hrs by ELISA. Type of assay: functional. The method in brief: as §4

In the case of `CC[C@H](C)C(=O)c1c(O)c(CC=C(C)C)c(O)c2c(-c3ccccc3)cc(=O)oc12`, the IC50 in assay [1] amounted to 5.96 µM; in assay [4], 6.76 µM. In addition, the pIC50 in assay [2] is 5.28; in [3] it was 5.40.
As for `CCCCCc1cc(=O)oc2c(CC=C(C)C)c(O)c(C(=O)[C@H](C)CC)c(O)c12` [MAMMEA C/AB], the values for the IC50 in assay [1] and in assay [4] were 5.31 µM and 5.7 µM, respectively. For the same compound, the negative logarithm of the IC50 (pIC50) in assay [2] is 5.38; in [3], 5.45.
For `CCCC[C@H](O)c1cc(=O)oc2c(CC(=O)[C@@H](C)CC)c(OC)c(CC=C(C)C)c(OC)c12`, the IC50 in assay [1] came out at 11.3 µM; in assay [4], 7.42 µM. Moreover, the results for the negative-log IC50 (pIC50) in assay [2] and in assay [3] were 4.97 and 5.21, respectively.
On to `CCCC[C@H](OC)c1cc(=O)oc2c(C(=O)[C@@H](C)CC)c(OC)c(CC=C(C)C)c(OC)c12`, for which the concentration for half-maximal inhibition (IC50) amounted to 18.4 µM in assay [1] and 13.2 µM in assay [4]. Also, the pIC50 in assay [2] is below 4.70; in assay [3], 5.16.
As to `CC[C@H](C)C(=O)c1c(O)c(CC=C(C)C)c2oc(=O)cc(-c3ccccc3)c2c1O`, the IC50 was determined as 4.82 µM in [1] and 4.63 µM in [4]. Besides, the negative-log IC50 (pIC50) is 5.42 in [2] and 5.54 in assay [3].
Regarding `CCCCCc1cc(=O)oc2c(CC=C(C)C)c(O)c(C(=O)CC(C)C)c(O)c12`, the IC50 was 4.12 µM in [1] and 4.19 µM in assay [4]. The pIC50 was 5.47 in assay [2] and 5.50 in assay [3].
As to `CCCC[C@H](OC(C)=O)c1cc(=O)oc2c(C(=O)[C@@H](C)CC)c(OC(C)=O)c(CC=C(C)C)c(OC(C)=O)c12`, the result in assay [5] and in assay [8] was Active. In addition, the result in [6] was inactive. The half-maximal inhibitory concentration (IC50) in [1] turned out to be 1.06 µM; in [4] it was 0.83 µM. In addition, the Activity in assay [7] was 82%; in assay [10], “Non-toxic”. The pIC50 is 5.93 in assay [2] and 6.14 in assay [3]. For the same compound, in [9], the viability at 20 µM is 65%.
Turning to `CCCC[C@H](OC(C)=O)c1cc(=O)oc2c(C(=O)[C@@H](C)CC)c(OC(C)=O)c(CC=C(C)C)c(O)c12`, the IC50 stood at 5.47 µM in [1] and 5.11 µM in assay [4]. Moreover, the pIC50 in assay [2] is 5.19; in assay [3] it was 5.33.
Regarding `CC(C)=CCc1c(O)c(C(=O)CC(C)C)c(O)c2c(-c3ccccc3)cc(=O)oc12` [MAMMEISIN], the IC50 in assay [1] was found to be 3.71 µM; in assay [4], 4.44 µM. The pIC50 in [2] was 5.27; in assay [3], 5.37.
Turning to `CCCC[C@H](O)c1cc(=O)oc2c(C(=O)[C@@H](C)CC)c(OC)c(CC=C(C)C)c(OC)c12`, the inhibition entry in assay [11] was “Dose-dependent effect”. For the same compound, the outcome in [5] and in [8] was Active. Moreover, the result in assay [6] was inactive. In addition, the figures for the IC50 in assay [1] and in assay [4] were 6.5 µM and 6.31 µM, respectively. For the same compound, the Activity in assay [7] was 91%; in assay [10], “Non-toxic”. The negative-log IC50 (pIC50) in assay [2] is 5.19; in assay [3] it was 5.34. The inhibition result in [12] is “Active”. Moreover, the viability at 20 µM in assay [9] was 93%.
For the compound `CCCC[C@H](OC)c1cc(=O)oc2c(CC(=O)[C@@H](C)CC)c(OC)c(CC=C(C)C)c(OC)c12`, the IC50 is 15.7 µM in assay [1] and 5.91 µM in assay [4]. The pIC50 was below 4.70 in [2] and 5.33 in assay [3].
For the compound `CCCc1cc(=O)oc2c(C(=O)[C@@H](C)CC)c(O)c(CC=C(C)C)c(O)c12`, the results for the IC50 in [1] and in assay [4] were 3.25 µM and 5.04 µM, respectively. Further, the negative-log IC50 (pIC50) in assay [2] was 5.22; in [3], 5.49.
For the compound `CCCCCc1cc(=O)oc2c(C(=O)CC(C)C)c(O)c(CC=C(C)C)c(O)c12`, the inhibition result in [11] is “Dose-dependent effect”. Also, the result in assay [5], in assay [8] and in [10] was Active. Besides, in assay [6], the result was inactive. For the same compound, the IC50 came out at 2.71 µM in assay [1] and 2.76 µM in assay [4]. For the same compound, the results for the negative-log IC50 (pIC50) in assay [2] and in assay [3] were 5.73 and 5.87, respectively.
As to `CCCC[C@H](O)c1cc(=O)oc2c(C(=O)[C@@H](C)CC)c(O)c(CC=C(C)C)c(O)c12`, in assay [11], the inhibition entry was “Dose-dependent effect”. The outcome in assay [5], in assay [8] and in assay [10] was Active. Further, the result in assay [6] was inactive. The figures for the IC50 in [1] and in assay [4] were 2.3 µM and 2.23 µM, respectively. Besides, the pIC50 in assay [2] is 5.68; in assay [3] it was 5.87. The inhibition result in [12] is “inactive”.
Consider `CCCc1cc(=O)oc2c(CC=C(C)C)c(O)c(C(=O)CC(C)C)c(O)c12`, for which the values for the IC50 in assay [1] and in assay [4] were 9.56 µM and 9.4 µM, respectively. The pIC50 in [2] is 5.15; in [3], 5.44.
On to `CCCc1cc(=O)oc2c(C(=O)CC(C)C)c(O)c(CC=C(C)C)c(O)c12`, for which the inhibition entry in assay [11] is “Dose-dependent effect”. For the same compound, the outcome in assay [5], in assay [8] and in assay [10] was Active. The outcome in assay [6] was inactive. The IC50 in assay [1] is 1.28 µM; in assay [4], 2.2 µM. Besides, the pIC50 in assay [2] is 5.64; in [3], 5.88. The inhibition result in assay [12] was “inactive”.
In the case of `CCCC[C@H](OC(C)=O)c1cc(=O)oc2c(C(=O)[C@@H](C)CC)c(O)c(CC=C(C)C)c(OC(C)=O)c12`, the figures for the half-maximal inhibitory concentration (IC50) in assay [1] and in assay [4] were 1.68 µM and 2.06 µM, respectively. Also, the pIC50 was 5.94 in assay [2] and 6.01 in assay [3].
For `CCCC[C@H](O)c1cc(=O)oc2c(C(=O)CC(C)C)c(O)c(CC=C(C)C)c(O)c12`, in that order: 1.81 µM, 1.72 µM, 5.94 and 6.04.
Regarding `CCCCCc1cc(=O)oc2c(C(=O)[C@@H](C)CC)c(O)c(CC=C(C)C)c(O)c12`, the IC50 in assay [1] is 3.4 µM; in assay [4] it was 3.73 µM. For the same compound, the pIC50 was 5.66 in assay [2] and 5.81 in [3].
As to `CC(C)=CCc1c(O)c(C(=O)CC(C)C)c2oc(=O)cc(-c3ccccc3)c2c1O` [ISOMAMMEISIN], the inhibition result in assay [11] is “Dose-dependent effect”. Besides, the result in assay [5], in assay [8] and in assay [10] was Active. Moreover, the outcome in assay [6] was inactive. In addition, the IC50 in assay [1] is 3.73 µM; in assay [4], 3.23 µM. Besides, the pIC50 in assay [2] is 5.66; in [3] it was 5.80.
As for `CCCc1cc(=O)oc2c(CC=C(C)C)c(O)c(C(=O)[C@H](C)CC)c(O)c12`, the outcome in assay [5], in assay [8] and in [10] was Active. In addition, the outcome in assay [6] was inactive. Besides, the Activity in [13] stood at 1 µM. Besides, the 50% inhibitory concentration (IC50) in assay [1] turned out to be 8.21 µM; in assay [4], 9.96 µM. Further, the pIC50 was 4.98 in [2] and 5.26 in assay [3].
